The source of these data is ChEMBL document CHEMBL4033800, “Further Developments of the Phenyl-Pyrrolyl Pentane Series of Nonsteroidal Vitamin D Receptor Modulators as Anticancer Agents” (J Med Chem, 2018).

The test system of series [1] is MCF7. As to the kind of experiment: Induction of apoptosis in human MCF7 cells assessed as late apoptotic cells at 1 uM after 24 hrs by Annexin V-FITC/propidium iodide-staining based flow cytometry (reference value: 0.062%). The format is functional.
For series [2], the system named is MCF7. As to the kind of experiment: Induction of apoptosis in human MCF7 cells assessed as viable cells at 1 uM after 24 hrs by Annexin V-FITC/propidium iodide-staining based flow cytometry (reference value: 98.2%). The format is functional. The note with it: MCF7, 24 h, read-out: Activity. Background: A flow cytometer gives signals particle by particle.
In series [3] the test system is MCF7. As to the kind of experiment: Induction of apoptosis in human MCF7 cells assessed as necrotic cells at 1 uM after 24 hrs by Annexin V-FITC/propidium iodide-staining based flow cytometry (reference value: 0.031%). It counts as functional.
For series [4], the system named is Mus musculus. As to the kind of experiment: Hypercalcemic effect in ICR mouse assessed as serum calcium levels at 5 ug/kg, ip administered for 7 days measured on day 8 post-dose by MTB-based assay (reference value: 7.05 mg/dl). It counts as ADME, organism-based. The note with it: in vivo, 0.005 mg/kg, 168 h. The method in brief:
(§1)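 Mice were dosed i.p. over a 7-day period and serum calcium was then measured. Each dose level was compared with a vehicle-treated control group (saline cited as the comparator). Data are mean ± SEM, n = 6 per group. Significance versus vehicle was reported at p < 0.05, 0.01 and 0.001.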

Series [5] deals with MCF7. As to the kind of experiment: Induction of cell cycle arrest in human MCF7 cells assessed as accumulation at G2/M phase at 1 uM after 24 hrs by propidium iodide-staining based flow cytometry (reference value: 12.41%). It counts as functional.
In series [6] the test system is MCF7. As to the kind of experiment: Induction of cell cycle arrest in human MCF7 cells assessed as accumulation at S phase at 1 uM after 24 hrs by propidium iodide-staining based flow cytometry (reference value: 31.55%). It counts as functional.
Series [7] concerns MCF7. As to the kind of experiment: Induction of apoptosis in human MCF7 cells assessed as early apoptotic cells at 1 uM after 24 hrs by Annexin V-FITC/propidium iodide-staining based flow cytometry (reference value: 1.74%). The format is functional.
The subject of series [8] is MCF7. As to the kind of experiment: Induction of cell cycle arrest in human MCF7 cells assessed as accumulation at G0/G1 phase at 1 uM after 24 hrs by propidium iodide-staining based flow cytometry (reference value: 56.03%). It counts as functional.
In series [9] the test system is Mus musculus. As to the kind of experiment: Hypercalcemic effect in ICR mouse at 0.5 ug/kg, ip administered for 7 days measured on day 8 post-dose by MTB-based assay relative to control. The format is ADME, organism-based. The note with it: in vivo, 0.0005 mg/kg, 168 h. The method in brief: as §1
Series [10] is described as follows: Drug uptake in human MCF7 cells at 1 uM after 10 mins by HPLC analysis. It counts as ADME, cell-based. The note with it: mcf7, 10 min. The method in brief: (§2)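 MCF7 cells were given 1 µM compound in medium with 10% FBS for 10 or 30 min. Cells and medium were extracted separately with chloroform/methanol (3:1, v/v) and analysed by HPLC. Mean ± SEM, n = 3.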

A short description of series [11]: Drug metabolism in human MCF7 cells at 1 uM after 24 hrs by HPLC analysis. The format is ADME, cell-based. The note with it: read-out: Drug metabolism. The essentials: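 MCF7 cells were incubated 24 h with 1 µM compound, alongside a medium-only incubation without cells. Mixtures were extracted with chloroform/methanol (3:1, v/v) and quantified by HPLC. Mean ± SEM, n = 3.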

A short description of series [12]: Half life in iv dosed Sprague-Dawley rat. The settings on record: in vivo. It counts as ADME, organism-based.
The nature of series [13]: Drug uptake in human MCF7 cells at 1 uM after 30 mins by HPLC analysis. The format is ADME, cell-based. The note with it: mcf7, 0.5 h. The method in brief: as §2

Each structure is given as a SMILES string.

The term half-life denotes the time in which the quantity being followed falls by half. Take `C=C1/C(=C\C=C2/CCC[C@]3(C)[C@@H]([C@H](C)CCCC(C)(C)O)CC[C@@H]23)C[C@@H](O)C[C@@H]1O` [CALCITRIOL]: the Activity is 3.44% in series [1]; 0.15% in series [3]; 11.04 mg/dL in series [4]; 12.61% in series [5]; 23.9% in [6]; 6.59% in series [7]. The Activity is on record as 63.49% in series [8] and “Non-Toxic” in [9]. In addition, in [2], the viability at 1 µM was determined as 89.8%. Further, the Drug uptake in series [10] is given as 6.5%; in [13], 10.4%. In addition, in [11], the metabolised at 24 h, 1 µM was 27%. The compound also had a half-life in series [12] of 4.27 h.
